From ChEMBL document CHEMBL1157729, “Structure-activity relationship and mechanism of action studies of manzamine analogues for the control of neuroinflammation and cerebral infections” (J Med Chem, 2010)
In brackets after ≈: the same amount, converted by molar mass.

Experiments:
[1] = system: Plasmodium falciparum; assay: Antiplasmodial activity against chloroquine-sensitive Plasmodium falciparum D6 after 72 hrs by LDH assay; assay type: functional, organism-based
[2] = system: Vero; assay: Cytotoxicity against african green monkey Vero cells up to 4.6 ug/mL after 48 hrs by neutral red assay; assay type: cell-based; settings: chlorocebus sabaeus
How it was run: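 Vero cells were seeded at 25,000 cells/well and incubated for 24 h, then exposed to serially diluted samples for 48 h. Viable cells were counted by Neutral Red assay, with doxorubicin as positive control. IC50 was taken from dose-response curves.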

[3] = system: Mycobacterium tuberculosis; assay: Antimycobacterial activity against Mycobacterium tuberculosis H37Rv; assay type: functional, organism-based
[4] = system: Candida albicans; assay: Antifungal activity against Candida albicans ATCC 90028; assay type: functional, organism-based
How it was run: (§1)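 Broth microdilution per modified CLSI method; samples serially diluted in 20% DMSO/saline, tested in duplicate; inocula set by OD630 of suspensions in incubation broth; growth read at 630 nm before and after incubation; amphotericin B drug control.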

[5] = system: Cryptococcus neoformans; assay: Antifungal activity against Cryptococcus neoformans ATCC 90113; assay type: functional, organism-based; how it was run: as §1
[6] = system: Mycobacterium intracellulare; assay: Antimycobacterial activity against Mycobacterium intracellular ATCC 23068; assay type: functional, organism-based
How it was run: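 Modified Franzblau method; samples serially diluted in 20% DMSO/saline, tested in duplicate; inoculum set by OD630; fluorescence read at 544ex/590em before and after incubation; ciprofloxacin drug control.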

[7] = system: Plasmodium falciparum; assay: Antiplasmodial activity against chloroquine-resistant Plasmodium falciparum W2 after 72 hrs by LDH assay; assay type: functional, organism-based
[8] = Antineuroinflammatory activity in LPS-stimulated rat neonatal microglia assessed as inhibition of PMA-induced superoxide anion production preincubated 15 mins prior to PMA challenge measured after 70 mins; assay type: functional, cell-based
[9] = Antineuroinflammatory activity in LPS-stimulated rat neonatal microglia assessed as inhibition of PMA-induced TXB2 production preincubated 15 mins prior to PMA challenge measured after 70 mins; assay type: functional, cell-based
[10] = Antineuroinflammatory activity in LPS-stimulated rat neonatal microglia assessed as drug level causing 50% PMA-induced LDH release preincubated 15 mins prior to PMA challenge measured after 70 mins; assay type: functional
How it was run: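 Neonatal rat microglia (2 × 10^5/well) primed with E. coli LPS 0.3 ng/mL for 17 h at 35.9 °C, washed with HBSS, given compound (0.01–10 μM) or DMSO 15 min, then PMA 1 μM; LDH read spectrophotometrically after 70 min; LDH50 relative to Triton X-100 (0.1%) release; duplicates.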

[11] = Plasmodium falciparum, D6, 72 h, read-out: IC50
[12] = Plasmodium falciparum, W2, 72 h, read-out: IC50

Row | SMILES | IC50 [1, 11] [µg/mL] | Activity [2] | MIC [3] [µg/mL] | IC50 [4] [µg/mL] | IC50 [5] [µg/mL] | IC50 [6] [µg/mL] | IC50 [1] | IC50 [7] | IC50 [7, 12] [µg/mL] | IC50 [8] [µM] | IC50 [9] [nM] | Activity [10] [µM]
1 | CC[C@@]1(O)CCCN2[C@@H](CC1)C[C@]13CN4CCCC/C=C\CC[C@](O)(C=C(c5nccc6c5[nH]c5c(O)cccc56)[C@@H]1CC4)[C@H]23 | 0.077 (≈ 0.126 µM) | Non-toxic | 1.9 (≈ 3.11 µM) | 2.5 (≈ 4.09 µM) | 6 (≈ 9.82 µM) | 0.25 (≈ 0.409 µM) | – | – | – | – | – | –
2 | Oc1cccc2c1[nH]c1c(C3=C[C@@]4(O)CC/C=C\CCCCN5CC[C@@H]3[C@]3(C[C@@H]6CC[C@H](O)CCCN6[C@H]34)C5)nccc12 | – | Non-toxic | 1.7 (≈ 2.92 µM) | 15 (≈ 25.7 µM) | 10 (≈ 17.2 µM) | 1.5 (≈ 2.57 µM) | Not Active | Not Active | – | – | – | –
3 | COC(=O)CCCCn1c2ccccc2c2ccnc(C3=C[C@@]4(O)CC/C=C\CCCCN5CC[C@@H]3[C@]3(C[C@@H]6/C=C\C(=O)CCCN6[C@H]34)C5)c21 | 2 (≈ 2.95 µM) | Non-toxic | – | > 20 | 15 (≈ 22.2 µM) | 20 (≈ 29.5 µM) | – | – | 2 (≈ 2.95 µM) | – | – | –
4 | O=C1CC[C@H]2C[C@]34CN5CCCC/C=C\CC[C@](O)(C=C(c6nccc7c6[nH]c6c(O)cccc67)[C@@H]3CC5)[C@@H]4N2CC/C1=C/c1ccc(F)cc1 | – | Non-toxic | – | > 20 | > 20 | > 20 | Not Active | Not Active | – | – | – | –
5 | COc1ccc(/C=C2/CCN3[C@@H](CCC2=O)C[C@]24CN5CCCC/C=C\CC[C@](O)(C=C(c6nccc7c6[nH]c6c(O)cccc67)[C@@H]2CC5)[C@H]34)cc1OC | – | Non-toxic | > 64 | > 20 | > 20 | > 20 | Not Active | Not Active | – | – | – | –
6 | O=C1CC[C@H]2C[C@]34CN5CCCC/C=C\CC[C@](O)(C=C(c6nccc7c6[nH]c6c(O)cccc67)[C@@H]3CC5)[C@@H]4N2CC/C1=C/c1c(Cl)cccc1Cl | – | Non-toxic | > 64 | > 20 | > 20 | > 20 | Not Active | Not Active | – | – | – | –
7 | CC(=O)Oc1cccc2c1[nH]c1c(C3=C/C4=C/C/C=C\CCCCN5CC[C@@H]3[C@]3(C[C@@H]6/C=C\CCCCN6[C@@H]43)C5)nccc12 | 2.5 (≈ 4.25 µM) | – | > 64 | > 20 | > 20 | 10 (≈ 17 µM) | – | – | 3.8 (≈ 6.45 µM) | – | – | –
8 | COc1ccc(/C=C2/CCN3[C@@H](CCC2=O)C[C@]24CN5CCCC/C=C\CC[C@](O)(C=C(c6nccc7c6[nH]c6c(O)cccc67)[C@@H]2CC5)[C@H]34)cc1 | – | Non-toxic | > 64 | > 20 | > 20 | > 20 | Not Active | Not Active | – | – | – | –
9 | N/N=C1/CCCN2[C@@H](CC1)C[C@]13CN4CCCC/C=C\CC[C@](O)(C=C(c5nccc6c5[nH]c5c(O)cccc56)[C@@H]1CC4)[C@H]23 | – | Non-toxic | 1.9 (≈ 3.19 µM) | > 20 | 1 (≈ 1.68 µM) | 0.09 (≈ 0.151 µM) | – | – | 0.038 (≈ 0.0639 µM) | – | – | –
10 | O=C1CC[C@H]2C[C@]34CN5CCCC/C=C\CC[C@](O)(C=C(c6nccc7c6[nH]c6c(O)cccc67)[C@@H]3CC5)[C@@H]4N2CC/C1=C/c1ccc([N+](=O)[O-])cc1 | – | Non-toxic | > 64 | > 20 | > 20 | > 20 | Not Active | Not Active | – | – | – | –
11 | CCCCCCCCCCCCn1c2ccccc2c2ccnc(C3=C[C@@]4(O)CC/C=C\CCCCN5CC[C@@H]3[C@]3(C[C@@H]6/C=C\CCCCN6[C@H]34)C5)c21 | – | Non-toxic | – | > 20 | > 20 | > 20 | Not Active | Not Active | – | – | – | –
12 | COc1cccc(/C=C2/CCN3[C@@H](CCC2=O)C[C@]24CN5CCCC/C=C\CC[C@](O)(C=C(c6nccc7c6[nH]c6c(O)cccc67)[C@@H]2CC5)[C@H]34)c1 | – | Non-toxic | > 64 | > 20 | > 20 | > 20 | Not Active | Not Active | – | – | – | –
13 | O=C1CC[C@H]2C[C@]34CN5CCCC/C=C\CC[C@](O)(C=C(c6nccc7c6[nH]c6c(O)cccc67)[C@@H]3CC5)[C@@H]4N2CC/C1=C/c1ccc(Br)cc1 | – | Non-toxic | > 64 | > 20 | > 20 | > 20 | Not Active | Not Active | – | – | – | –
14 | [O-][N+]12CCCC/C=C\CC[C@]3(O)C=C(c4nccc5c4[nH]c4ccccc45)[C@H](CC1)[C@]1(C[C@@H]4/C=C\CCCC[N@+]4([O-])[C@H]13)C2 | – | Non-toxic | – | > 20 | > 20 | 10 (≈ 17.2 µM) | – | – | – | – | – | –
15 | O=[N+]([O-])c1cccc2c1[nH]c1c(C3=C[C@@]4(O)CC/C=C\CCCCN5CC[C@@H]3[C@]3(C[C@@H]6/C=C\CCCCN6[C@H]34)C5)nccc12 [8-NITROMANZAMINE A] | 0.31 (≈ 0.522 µM) | Non-toxic | – | > 20 | 4 (≈ 6.74 µM) | 0.25 (≈ 0.421 µM) | – | – | 0.41 (≈ 0.691 µM) | – | – | –
16 | O[C@]12C=C(c3nccc4c3[nH]c3ccccc34)[C@@H]3CCN(CCCC/C=C\CC1)C[C@@]31C[C@@H]3CCCCCCN3[C@H]12 [32,33-DIHYDROMANZAMINE A] | – | – | 66 (≈ 120 µM) | 9.5 (≈ 17.2 µM) | 1.5 (≈ 2.72 µM) | 0.6 (≈ 1.09 µM) | – | – | 1.8 (≈ 3.27 µM) | – | – | –
17 | C[C@@H]1[C@H](O)[C@@H](C)/C=C/C=C/C=C/C=C/C=C/C=C/C=C/[C@H](O[C@@H]2O[C@H](C)[C@@H](O)[C@H](N)[C@@H]2O)C[C@@H]2O[C@](O)(C[C@@H](O)C[C@@H](O)[C@H](O)CC[C@@H](O)C[C@@H](O)CC(=O)O[C@H]1C)C[C@H](O)[C@H]2C(=O)O [AMPHOTERICIN B] | – | – | – | 0.2 (≈ 0.216 µM) | – | – | – | – | – | – | – | –
18 | C1=C(c2nccc3c2[nH]c2ccccc23)[C@@H]2CCN3CCCC/C=C\C/C=C/1[C@@H]1N4CCCC/C=C\[C@H]4C[C@@]12C3 [DEHYDROMANZAMINE A] | 0.12 (≈ 0.226 µM) | – | 46 (≈ 86.7 µM) | 9.5 (≈ 17.9 µM) | 4.5 (≈ 8.48 µM) | 0.4 (≈ 0.754 µM) | – | – | 2.2 (≈ 4.14 µM) | – | – | –
19 | O=CC1=C[C@@]2(O)CC/C=C\CCCCN3CC[C@@H]1[C@]1(C[C@@H]4/C=C\CCCCN4[C@H]12)C3 [IRCINAL] | – | – | – | – | – | – | – | – | – | > 10 | 330 | 4.6
20 | O=C1CCCN2[C@@H](CC1)C[C@]13CN4CCCC/C=C\CC[C@](O)(C=C(c5nccc6c5[nH]c5c(O)cccc56)C1CC4)[C@H]23 (some centres not stated) [MANZAMINE F] | – | – | – | 15 (≈ 25.8 µM) | – | – | – | – | – | – | – | –
21 | CO[C@H]1/C=C/O[C@@]2(C)Oc3c(C)c(O)c4c(O)c(c(/C=N/N5CCN(C)CC5)c(O)c4c3C2=O)NC(=O)/C(C)=C\C=C\[C@H](C)[C@H](O)[C@@H](C)[C@@H](O)[C@@H](C)[C@H](OC(C)=O)[C@@H]1C [RIFAMPIN] | – | – | 0.09 (≈ 0.109 µM) | – | – | – | – | – | – | – | – | –
